Data published in ChEMBL document CHEMBL1687750, “Nonclinical pharmacokinetics of oseltamivir and oseltamivir carboxylate in the central nervous system” (Antimicrob Agents Chemother, 2009).

Assays:
Cerebrospinal fluid = assay: Cmax in non-perfused Sprague-Dawley rat cerebrospinal fluid assessed as active metabolite oseltamivir carboxylate level at 30 mg/kg, iv; type: ADME, organism-based; set-up: dose 30 mg/kg, route intravenous; conditions: in vivo, BLD = below limit of detection
Method in brief: (§1)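 Nonfasted adult rats received 30 mg/kg in aqueous 0.9% NaCl (pH 4.0) by slow tail-vein injection over 20–30 s. Groups were sampled at 5 min and 0.25, 0.5, 1, 2, 4 and 8 h, with 4–5 rats per time point, under terminal isoflurane. Blood was taken by heart puncture and CSF from the cisterna magna. Brains were homogenized either unperfused or after transcardial saline perfusion. Samples were assayed by LC-MS/MS, and pooled composite data were analyzed noncompartmentally.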

Brain [1] = assay: Cmax in non-perfused Sprague-Dawley rat brain assessed as active metabolite oseltamivir carboxylate level at 30 mg/kg, iv; type: ADME, organism-based; set-up: dose 30 mg/kg, route intravenous; conditions: in vivo; method in brief: as §1
Plasma [2] = assay: Cmax in perfused Sprague-Dawley rat plasma assessed as active metabolite oseltamivir carboxylate level at 30 mg/kg, iv; type: ADME, organism-based; set-up: dose 30 mg/kg, route intravenous; conditions: in vivo; method in brief: as §1
Brain [3] = assay: Cmax in perfused Sprague-Dawley rat brain assessed as active metabolite oseltamivir carboxylate level at 30 mg/kg, iv; type: ADME, organism-based; set-up: dose 30 mg/kg, route intravenous; conditions: in vivo; method in brief: as §1
[4] = Cmax in perfused Sprague-Dawley rat brain at 30 mg/kg, iv after 0.25 hrs; type: ADME, organism-based; set-up: dose 30 mg/kg, route intravenous; method in brief: as §1
Brain [5] = assay: AUC (0 to 8 hrs) after iv dose in non-perfused Sprague-Dawley rat brain assessed as active metabolite oseltamivir carboxylate level at 30 mg/kg; conditions: in vivo
Plasma [6] = assay: AUC (0 to 8 hrs) after iv dose in non-perfused Sprague-Dawley rat plasma assessed as active metabolite oseltamivir carboxylate level at 30 mg/kg; conditions: in vivo
LLC-PK1 [7] = assay: Permeability from apical to basolateral side of pig LLC-PK1 cells over expressing human MDR1; type: ADME, cell-based, Sus scrofa
Method in brief: (§2)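 P-gp-transfected LLC-PK1 monolayers received [14C]oseltamivir (0.1–10 mM) plus Lucifer yellow on the apical or basolateral donor side, with or without 1 µM elacridar. Incubation was at 37°C under 5% CO2. The acceptor side was sampled at 0.5–3 h and counted by scintillation. Pe was taken from the 3 h point, without correction for marker flux. Three inserts were used per condition and averaged.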

LLC-PK1 [8] = assay: Permeability from basolateral to apical side of pig LLC-PK1 cells over expressing human MDR1; type: ADME, cell-based, Sus scrofa; method in brief: as §2
[9] = molecular target: ATP-dependent translocase ABCB1 (Homo sapiens, UniProt P08183); assay: Inhibition of human MDR1-mediated digoxin permeability expressed in pig LLC-PK1 cells; type: cell-based
Method in brief: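 P-gp-transfected LLC-PK1 monolayers were used, with labeled digoxin (10 nM) as substrate and unlabeled oseltamivir (0.1–10 mM) added to both donor and receiver sides. Transport was bidirectional at 37°C under 5% CO2, with the acceptor side sampled up to 3 h and counted by scintillation. Three inserts were used per condition, and IC50 was derived from inhibition of digoxin transport.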

[10] = Prodrug conversion in 42 days old female rat liver S9 fractions assessed as paranitrophenol generation rate assessed per mg of protein per min; type: ADME, subcellular, S9 fraction
Method in brief: (§3)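 Control esterase activity was measured by incubating 100 µM p-nitrophenyl acetate (final) with 0.05 mg rat brain or liver S9 protein in 1.5 ml Tris-HCl pH 7.4 for 1 min at 37°C. Reactions were quenched with acetonitrile, and product was quantified by HPLC-UV against external standards. The no-protein blank rate was subtracted, and rate was expressed per mg protein per min.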

[11] = Prodrug conversion assessed as oseltamivir carboxylate level in presence of Sf9 cell culture supernatant expressing human recombinant HCE1 after 30 mins; type: ADME; conditions: sf9, 0.5 h
Method in brief: (§4)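 Culture supernatants from baculovirus-infected Sf9 cells (day 5–7; 1.0 mg/ml protein) were incubated in triplicate with 10 µM 14C-oseltamivir in 100 mM Tris-HCl at 37°C for 30 min. Reactions were quenched with TCA-acetonitrile, then analyzed by HPLC with fraction scintillation counting. Conversion was calculated as OC radioactivity over total radioactivity, corrected for no-enzyme hydrolysis. Wild-type virus and liver S9 served as controls.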

[12] = Prodrug conversion assessed as oseltamivir carboxylate level in presence of Sf9 cell culture supernatant expressing human recombinant HCE2 after 30 mins; type: ADME; conditions: sf9, 0.5 h; method in brief: as §4
[13] = Prodrug conversion in commercial liver S9 fractions assessed as paranitrophenol generation rate assessed per mg of protein per min; type: ADME, subcellular, Liver S9 fraction
[14] = Prodrug conversion in 42 days old female rat brain S9 fractions assessed as oseltamivir carboxylate generation rate assessed per mg of protein per min; type: ADME, tissue-based
Method in brief: (§5)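 Rat brain or liver S9 (9,000 × g supernatant; 1.0 mg protein) was incubated in triplicate with 10 µM 14C-oseltamivir (final) in 100 mM Tris-HCl pH 7.4 for 30 min at 37°C. Reactions were quenched with TCA-acetonitrile, and the fraction converted to OC was measured by radioflow HPLC with fractionation. Rate was calculated as (pmol/ml substrate × fraction hydrolyzed)/(mg protein/ml × time), minus the no-protein background.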

[15] = Prodrug conversion in 7 days old male rat liver S9 fractions assessed as oseltamivir carboxylate generation rate assessed per mg of protein per min; type: ADME, subcellular, S9 fraction
Method in brief: (§6)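 S9 from brain or liver (rat S9 made by homogenizing tissue in ~4 ml Tris-sucrose buffer per g, supernatant after 9,000 × g at 10°C; pooled human brain and liver S9 also used), protein by bicinchoninic acid assay. Oseltamivir: triplicate, 10 μM 14C-oseltamivir final, 1.0 mg S9 protein, 100 mM Tris-HCl pH 7.4, 30 min at 37°C, quenched with TCA-acetonitrile.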

[16] = Prodrug conversion in 7 days old female rat liver S9 fractions assessed as oseltamivir carboxylate generation rate assessed per mg of protein per min; type: ADME, subcellular, S9 fraction; method in brief: as §6
[17] = Prodrug conversion in 42 days old female rat liver S9 fractions assessed as oseltamivir carboxylate generation rate assessed per mg of protein per min; type: ADME, subcellular, S9 fraction; method in brief: as §5
[18] = Prodrug conversion in commercial liver S9 fractions assessed as oseltamivir carboxylate generation rate assessed per mg of protein per min; type: ADME, subcellular, S9 fraction; method in brief: as §6
[19] = Prodrug conversion in 7 days old female rat liver S9 fractions assessed as conversion of oseltamivir to oseltamivir carboxylate; type: ADME, subcellular, S9 fraction; method in brief: as §6
[20] = Prodrug conversion in 42 days old male rat liver S9 fractions assessed as conversion of oseltamivir to oseltamivir carboxylate; type: ADME, subcellular, S9 fraction; method in brief: as §5
[21] = Prodrug conversion in human brain S9 fractions assessed as conversion of oseltamivir to oseltamivir carboxylate; type: ADME; method in brief: as §6
[22] = Prodrug conversion in 7 days old male rat liver S9 fractions assessed as paranitrophenol generation rate assessed per mg of protein per min; type: ADME, subcellular, S9 fraction
[23] = Prodrug conversion in 42 days old female rat brain S9 fractions assessed as paranitrophenol generation rate assessed per mg of protein per min; type: ADME, tissue-based; method in brief: as §3
[24] = AUC (0 to infinity) ratio in brain to plasma in perfused Sprague-Dawley rat at 30 mg/kg, iv; type: ADME, organism-based; set-up: dose 30 mg/kg, route intravenous; conditions: brain and plasma, read-out: Ratio AUC; method in brief: as §1
MDR1 (P-gp, ABCB1) = MDR1 (P-gp, ABCB1) (Homo sapiens, UniProt P08183); assay: Activity of human MDR1-mediated permeability from apical to basolateral side in pig LLC-PK1 cells in presence of P-gp inhibitor elacridar; type: cell-based; conditions: LLC-PK1, with elacridar (concentration not stated), read-out: permeability; method in brief: as §2
Plasma [25] = assay: AUC (0 to infinity) in non-perfused Sprague-Dawley rat plasma at 30 mg/kg; conditions: in vivo, iv

ATP-dependent translocase ABCB1, sequence (P08183 whole entry): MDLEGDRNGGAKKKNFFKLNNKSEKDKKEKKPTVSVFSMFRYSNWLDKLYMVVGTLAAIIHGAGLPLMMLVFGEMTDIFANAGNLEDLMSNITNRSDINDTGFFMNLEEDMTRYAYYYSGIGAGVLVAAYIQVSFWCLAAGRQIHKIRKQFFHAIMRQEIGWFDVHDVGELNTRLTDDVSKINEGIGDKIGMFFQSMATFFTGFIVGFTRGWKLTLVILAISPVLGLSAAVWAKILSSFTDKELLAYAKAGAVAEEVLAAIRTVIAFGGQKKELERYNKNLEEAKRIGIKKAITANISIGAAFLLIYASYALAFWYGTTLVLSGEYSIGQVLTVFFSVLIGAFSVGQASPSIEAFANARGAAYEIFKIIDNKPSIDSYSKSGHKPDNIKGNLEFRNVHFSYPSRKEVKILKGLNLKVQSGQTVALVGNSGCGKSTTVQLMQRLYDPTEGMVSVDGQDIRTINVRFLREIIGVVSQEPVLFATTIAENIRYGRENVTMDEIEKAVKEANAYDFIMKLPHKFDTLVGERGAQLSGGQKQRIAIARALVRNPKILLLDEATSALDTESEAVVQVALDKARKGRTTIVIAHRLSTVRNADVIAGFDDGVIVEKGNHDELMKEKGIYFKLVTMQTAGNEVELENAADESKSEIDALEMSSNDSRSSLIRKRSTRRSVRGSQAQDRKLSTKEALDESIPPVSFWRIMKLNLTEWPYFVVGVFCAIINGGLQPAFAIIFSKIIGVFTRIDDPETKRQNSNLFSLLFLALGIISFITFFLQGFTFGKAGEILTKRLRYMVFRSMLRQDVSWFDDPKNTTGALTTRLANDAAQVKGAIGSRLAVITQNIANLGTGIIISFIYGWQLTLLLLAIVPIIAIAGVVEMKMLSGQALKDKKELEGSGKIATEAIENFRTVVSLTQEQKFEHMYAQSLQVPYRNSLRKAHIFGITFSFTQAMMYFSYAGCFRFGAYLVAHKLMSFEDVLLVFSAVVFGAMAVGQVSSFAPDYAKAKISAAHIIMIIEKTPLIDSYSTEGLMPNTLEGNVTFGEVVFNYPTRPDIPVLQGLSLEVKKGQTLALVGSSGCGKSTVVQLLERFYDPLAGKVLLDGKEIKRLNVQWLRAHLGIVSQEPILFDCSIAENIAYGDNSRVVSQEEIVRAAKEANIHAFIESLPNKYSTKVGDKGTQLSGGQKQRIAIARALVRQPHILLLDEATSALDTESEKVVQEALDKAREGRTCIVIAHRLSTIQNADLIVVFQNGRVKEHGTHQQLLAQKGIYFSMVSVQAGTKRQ
MDR1 (P-gp, ABCB1), sequence (P08183 whole entry, the tested form may be a part): as the sequence (P08183 whole entry) above

For `CCC(CC)O[C@@H]1C=C(C(=O)O)C[C@H](N)[C@H]1NC(C)=O` [OSELTAMIVIR CARBOXYLATE], the Cmax (Cerebrospinal fluid) was “BLD”, the Cmax (Brain [1]) was 164 ng/g and the Cmax (Plasma [2]) was 6300 ng/mL. The Cmax (Brain [3]) was 75.5 ng/g, the Cmax [4] was 75.5 ng/g and the AUC (Brain [5]) was 145. It also gave an AUC (Plasma [6]) of 13600.

Compound `CCOC(=O)C1=C[C@@H](OC(CC)CC)[C@H](NC(C)=O)[C@@H](N)C1` [OSELTAMIVIR] has a Papp (LLC-PK1 [7]) of 1.01 ×10⁻⁶ cm/s, a Papp (LLC-PK1 [8]) of 1.01 ×10⁻⁶ cm/s and an IC50 [9] of 1.3 mM. The Activity [10] was 1001 nmol, the Activity [11] was “Active” and the Activity [12] was “Not Active”. It also gave an Activity [13] of 482 nmol, an Activity [14] of 0.6 pmol/min/mg and an Activity [15] of 0.33 pmol/s. It also gave an Activity [16] of 0.34 pmol/s, an Activity [17] of 1.37 pmol/s and an Activity [18] of 126 pmol/s. It also gave an Activity [19] of 0.1%, an Activity [20] of 0.63% and an Activity [21] of 0.12%. For the same compound, the Activity ([21]; BLD = below limit of detection) was “BLD”, the Activity [22] was 467 nmol and the Activity [23] was 70 nmol. The Kp [24] was 0.21, the Papp A→B (MDR1 (P-gp, ABCB1)) was 3.89 ×10⁻⁶ cm/s and the AUC (Plasma [25]) was 5330.
